The text below walks through data of ChEMBL document CHEMBL4004822, “Thienopyrimidinone Based Sirtuin-2 (SIRT2)-Selective Inhibitors Bind in the Ligand Induced Selectivity Pocket” (J Med Chem, 2017).

Assay [1] concerns the target T1, NAD-dependent protein deacetylase sirtuin-2 (Homo sapiens, UniProt Q8IXJ6).
T1 sequence (Q8IXJ6 whole entry): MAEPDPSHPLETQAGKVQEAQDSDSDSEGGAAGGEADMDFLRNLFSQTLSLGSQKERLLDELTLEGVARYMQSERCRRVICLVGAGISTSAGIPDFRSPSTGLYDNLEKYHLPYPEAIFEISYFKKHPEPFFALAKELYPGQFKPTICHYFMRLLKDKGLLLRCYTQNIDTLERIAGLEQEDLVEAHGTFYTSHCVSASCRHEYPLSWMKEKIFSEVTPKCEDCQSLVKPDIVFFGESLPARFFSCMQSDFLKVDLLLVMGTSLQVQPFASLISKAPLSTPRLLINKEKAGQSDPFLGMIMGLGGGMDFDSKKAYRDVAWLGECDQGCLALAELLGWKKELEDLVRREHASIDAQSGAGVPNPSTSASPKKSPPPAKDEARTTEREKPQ
Nature of the assay: Inhibition of recombinant human C-terminal His-tagged SIRT2 (50 to 389 end residues) expressed in Escherichia coli using p53 derived (379 to 382 residues) fluorogenic peptide substrate RHKK(Ac)-AMC preincubated for 10 mins followed by substrate addition in presence of NAD+ by fluorescence assay. The method in brief:
(§1)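 Two-step fluorogenic assay with p53 379–382 RHKK(Ac)-AMC. Compound (from 10 mM DMSO stock) preincubated ~10 min with human SIRT before substrate addition. Developer then releases fluorophore, read at ex 360/em 460 nm.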

In assay [2] the target is T2, NAD-dependent protein deacetylase sirtuin-2 (Homo sapiens) (UniProt Q8IXJ6).
T2 sequence (whole entry): T1 sequence (Q8IXJ6 whole entry)
Nature of the assay: Inhibition of recombinant human C-terminal His-tagged SIRT2 (50 to 389 end residues) expressed in Escherichia coli at 10 uM using p53 derived (379 to 382 residues) fluorogenic peptide substrate RHKK(Ac)-AMC preincubated for 10 mins followed by substrate addition in presence of NAD+ by fluorescence assay relative to control. The method in brief: as §1

pIC50: −log10 of the molar value.

On to `Cc1nn(C)c(C)c1CNC1CCc2c(sc3ncn(Cc4cccc5ccccc45)c(=O)c23)C1` (centres undefined), for which the pIC50 (usually the negative decadic logarithm of the IC50, by convention in mol/L) in assay [1] is 5.38. In assay [2], the inhibition (as a rule, how much of the control response was suppressed) was found to be 85%.
With `COc1ccc2ccccc2c1Cn1cnc2sc3c(c2c1=O)CCC(NCC1CCOC1)C3` (centres undefined), the pIC50 in assay [1] is 5.22. Moreover, the inhibition in assay [2] came to 85%.
Turning to `Cc1nn(C)c(C)c1CNC1CCc2c(sc3ncn(Cc4ccc5ccccc5c4)c(=O)c23)C1` (centres undefined), the pIC50 in assay [1] was 5.13. Further, the inhibition in assay [2] was found to be 87%.
The corresponding values for `O=c1c2c3c(sc2ncn1Cc1ccc2ccccc2c1)CC(NCc1ccncc1)CC3` (centres undefined) are 5.50 and 92%.
Consider `Cc1ccc(NC2CCc3c(sc4ncn(Cc5cccc6cccnc56)c(=O)c34)C2)cc1` (centres undefined), for which the pIC50 in assay [1] is 5.37. For the same compound, the inhibition in assay [2] was 78%.
In the same order, the values of `COc1ccc(CNCCc2sc3ncn(Cc4c(OC)ccc5ccccc45)c(=O)c3c2C)cc1` are 5.47 and 89%.
Regarding `O=c1c2c3c(sc2ncn1Cc1cccc2cccnc12)CC(NCc1ccc(Cl)cc1)CC3` (centres undefined), the pIC50 in assay [1] is 5.90. In assay [2], the inhibition is 94%.
The corresponding values for `Cc1noc(C)c1CNC1CCc2c(sc3ncn(Cc4cccc5ccccc45)c(=O)c23)C1` (centres undefined) are 5.73 and 85%.
For `O=c1c2c3c(sc2ncn1Cc1cccc2cccnc12)CC(NCCC1CCCCC1)CC3` (centres undefined), the pIC50 in assay [1] was 5.23. Further, the inhibition in assay [2] worked out at 81%.
As for `O=c1c2c3c(sc2ncn1Cc1cccc2ccccc12)CC(NCc1cncnc1)CC3` (centres undefined), the pIC50 in assay [1] is 5.19. Further, the inhibition in assay [2] is 86%.
For the compound `O=c1c2c3c(sc2ncn1Cc1cccc2cccnc12)CC(Nc1ccc(F)cc1)CC3` (centres undefined), in assay [1], the pIC50 was 6.01. For the same compound, the inhibition in assay [2] is 90%.
For `COc1ccc2ccccc2c1Cn1cnc2sc3c(c2c1=O)CCC(NCCc1ccncc1)C3` (centres undefined), the pIC50 in assay [1] was 5.56. Further, the inhibition in assay [2] was found to be 95%.
`O=c1c2c3c(sc2ncn1Cc1cccc2cccnc12)CC(NCc1ccccn1)CC3` (centres undefined): the pIC50 in assay [1] is 5.58. In addition, in assay [2], the inhibition is 87%.
In the same order, the values of `O=c1c2c3c(sc2ncn1Cc1cccc2cccnc12)CC(NCc1cccnc1)CC3` (centres undefined) are 5.53 and 91%.
`O=c1c2c3c(sc2ncn1Cc1cccc2ccccc12)CC(NCCc1ccncc1)CC3` (centres undefined): in assay [1], the pIC50 was 5.24. Further, the inhibition in assay [2] came to 75%.
In the same order, the values of `O=c1c2c3c(sc2ncn1Cc1ccc2ccccc2c1)CC(NCCc1cccnc1)CC3` (centres undefined) are 5.06 and 77%.
For the compound `COc1ccccc1Cn1cnc2sc3c(c2c1=O)CCC(NCC1CCCCC1)C3` (centres undefined), the pIC50 in assay [1] was 5.04. Also, in assay [2], the inhibition was determined as 79%.
As for `O=c1c2c3c(sc2ncn1Cc1cccc2cccnc12)CC(NCc1ccccc1Cl)CC3` (centres undefined), the pIC50 in assay [1] is 5.42. Further, the inhibition in assay [2] was 85%.
The corresponding values for `O=c1c2c3c(sc2ncn1Cc1cccc2cccnc12)CC(NCC1CCCCC1)CC3` (centres undefined) are 5.61 and 94%.
In the same order, the values of `COc1cccc(CNC2CCc3c(sc4ncn(Cc5ccccc5OC)c(=O)c34)C2)c1` (centres undefined) are 4.87 and 69%.
Take `O=c1c2c3c(sc2ncn1Cc1cccc(-c2ccccc2)c1)CC(NC1CCOCC1)CC3` (centres undefined): the pIC50 in assay [1] was 5.76. For the same compound, in assay [2], the inhibition is 93%.
For the compound `COc1ccc(CNC2CCc3c(sc4ncn(Cc5ccc6ccccc6c5)c(=O)c34)C2)cn1` (centres undefined), the pIC50 in assay [1] is 4.99. Moreover, the inhibition in assay [2] is 76%.
On to `O=c1c2c3c(sc2ncn1Cc1cccc(-c2ccccc2)c1)CC(NCCN1CCOCC1)CC3` (centres undefined), for which the pIC50 in assay [1] was 5.50. In addition, the inhibition in assay [2] amounted to 77%.
On to `O=c1c2c3c(sc2ncn1Cc1ccc2ccccc2c1)CC(NCC1CCCO1)CC3` (centres undefined), for which the pIC50 in assay [1] was 4.88. Also, the inhibition in assay [2] was 71%.
In the same order, the values of `O=c1c2c3c(sc2ncn1Cc1cccc2cccnc12)CC(NC1CCCc2ccccc21)CC3` (centres undefined) are 5.26 and 80%.
With `O=c1c2c3c(sc2ncn1Cc1cccc2ccccc12)CC(NCc1ccncc1)CC3` (centres undefined), in assay [1], the pIC50 was 5.45. Moreover, in assay [2], the inhibition worked out at 92%.
In the same order, the values of `Cc1noc(C)c1CNC1CCc2c(sc3ncn(Cc4cccc5cccnc45)c(=O)c23)C1` (centres undefined) are 5.16 and 80%.
As to `COc1ccc2ccccc2c1Cn1cnc2sc3c(c2c1=O)CCC(NCc1c(C)noc1C)C3` (centres undefined), the pIC50 in assay [1] was 5.40. The inhibition in assay [2] is 87%.
For `COc1ccc2ccccc2c1Cn1cnc2sc3c(c2c1=O)CCC(NCc1ccccn1)C3` (centres undefined), in assay [1], the pIC50 was 5.51. Also, the inhibition in assay [2] stood at 83%.
On to `O=c1c2c3c(sc2ncn1Cc1ccc2ccccc2c1)CC(NCc1ccco1)CC3` (centres undefined), for which the pIC50 in assay [1] was 4.93. In addition, the inhibition in assay [2] amounted to 72%.
In the same order, the values of `COc1ccccc1CNC1CCc2c(sc3ncn(Cc4cccc5cccnc45)c(=O)c23)C1` (centres undefined) are 5.25 and 85%.
`O=c1c2c3c(sc2ncn1Cc1cccc(-c2ccccc2)c1)CC(NCCN1CCCC1)CC3` (centres undefined): in assay [1], the pIC50 was 5.42. Further, the inhibition in assay [2] was determined as 77%.
As for `O=c1c2c3c(sc2ncn1Cc1cccc2cccnc12)CC(NCc1ccco1)CC3` (centres undefined), in assay [1], the pIC50 is 5.38. Besides, the inhibition in assay [2] was determined as 80%.
With `COc1ccc(NC2CCc3c(sc4ncn(Cc5cccc6cccnc56)c(=O)c34)C2)cc1` (centres undefined), the pIC50 in assay [1] was 5.61. Besides, the inhibition in assay [2] stood at 82%.
Regarding `COc1ccc(CNC2CCc3c(sc4ncn(Cc5cccc6cccnc56)c(=O)c34)C2)cc1` (centres undefined), the pIC50 in assay [1] was 5.74. In addition, in assay [2], the inhibition is 95%.
Consider `O=c1c2c3c(sc2ncn1Cc1ccc2ccccc2c1)CC(NCCc1ccncc1)CC3` (centres undefined), for which, in assay [1], the pIC50 is 5.02. The inhibition in assay [2] is 72%.
As to `COc1ccc(CNC2CCc3c(sc4ncn(Cc5ccc6ccccc6c5)c(=O)c34)C2)cc1` (centres undefined), in assay [1], the pIC50 was 5.42. For the same compound, the inhibition in assay [2] was found to be 86%.
As to `O=c1c2c3c(sc2ncn1Cc1cccc2ccccc12)CC(NCCc1cccnc1)CC3` (centres undefined), the negative logarithm of the IC50 (pIC50) in assay [1] is 5.02. Moreover, the inhibition in assay [2] worked out at 80%.
Turning to `COc1ccc(CNC2CCc3c(sc4ncn(Cc5c(OC)ccc6ccccc56)c(=O)c34)C2)cn1` (centres undefined), in assay [1], the pIC50 was 5.72. Further, the inhibition in assay [2] worked out at 83%.
As for `COc1ccc2ccccc2c1Cn1cnc2sc3c(c2c1=O)CCC(NCCc1cccnc1)C3` (centres undefined), the pIC50 in assay [1] is 4.99. Besides, in assay [2], the inhibition came to 66%.
For the compound `O=c1c2c3c(sc2ncn1Cc1cccc2ccccc12)CC(NCC1CCCO1)CC3` (centres undefined), the pIC50 in assay [1] is 4.90. Further, the inhibition in assay [2] turned out to be 67%.
As for `COc1ccccc1CNC1CCc2c(sc3ncn(Cc4ccccc4OC)c(=O)c23)C1` (centres undefined), in assay [1], the pIC50 is 5.02. Further, in assay [2], the inhibition came out at 72%.
The corresponding values for `COc1ccc2ccccc2c1Cn1cnc2sc3c(c2c1=O)CCC(NCc1cccs1)C3` (centres undefined) are 5.22 and 69%.
With `O=c1c2c3c(sc2ncn1Cc1cccc2cccnc12)CC(NCc1cccc(Cl)c1)CC3` (centres undefined), the pIC50 in assay [1] is 5.55. Also, in assay [2], the inhibition is 88%.
In the case of `O=c1c2c3c(sc2ncn1Cc1cccc2ccccc12)CC(NCc1cccnc1)CC3` (centres undefined), in assay [1], the pIC50 was 5.52. Moreover, in assay [2], the inhibition amounted to 89%.
On to `O=c1c2c3c(sc2ncn1Cc1cccc2cccnc12)CC(NCc1ccncc1)CC3` (centres undefined), for which the pIC50 in assay [1] was 5.43. Further, the inhibition in assay [2] is 83%.
As for `COc1ccccc1Cn1cnc2sc3c(c2c1=O)CCC(NC1CCc2ccccc21)C3` (centres undefined), the pIC50 in assay [1] was 4.79. In assay [2], the inhibition was 70%.
